In ChEMBL document CHEMBL1156325, “Novel acyl coenzyme A (CoA): diacylglycerol acyltransferase-1 inhibitors: synthesis and biological activities of diacylethylenediamine derivatives” (Bioorg Med Chem, 2010):
Converted amounts (≈) assume the structure as drawn.

Columns and labels:
[1] = Metabolic stability in mouse liver microsomes at 1 umol/L after 20 mins by HPLC assessed per mg of protein; format: ADME, Microsome; settings: read-out: Stability
Procedure, shortened: (§1)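 Hepatic microsomes (0.2 mg/mL protein) were incubated at 37 °C for 0 and 20 min with an NADPH-generating system added at 10% of reaction volume. The system held 50 mmol/L MgCl₂, 50 mmol/L glucose-6-phosphate, 5 mmol/L β-NADP⁺ and 15 unit/mL G6PDH. Reactions were stopped with an equal volume of acetonitrile, run in duplicate. Parent disappearance was measured by HPLC-UV and expressed as %/min/mg.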

[2] = Metabolic stability in human liver microsomes at 1 umol/L after 20 mins by HPLC assessed per mg of protein; format: ADME, Microsome; settings: read-out: Stability; procedure, shortened: as §1
[3] = Metabolic stability in rat liver microsomes at 1 umol/L after 20 mins by HPLC assessed per mg of protein; format: ADME, Microsome; settings: read-out: Stability; procedure, shortened: as §1
[4] = target: T1, Diacylglycerol O-acyltransferase 1 (Mus musculus, UniProt Q9Z2A7); assay: Inhibition of DGAT1 in mouse C2C12 cells assessed as suppression of [14C]triglyceride accumulation pretreated for 20 mins before [14C]oleic acid challenge measured after 20 mins by TLC analysis; format: cell-based
T1 sequence (Q9Z2A7 whole entry): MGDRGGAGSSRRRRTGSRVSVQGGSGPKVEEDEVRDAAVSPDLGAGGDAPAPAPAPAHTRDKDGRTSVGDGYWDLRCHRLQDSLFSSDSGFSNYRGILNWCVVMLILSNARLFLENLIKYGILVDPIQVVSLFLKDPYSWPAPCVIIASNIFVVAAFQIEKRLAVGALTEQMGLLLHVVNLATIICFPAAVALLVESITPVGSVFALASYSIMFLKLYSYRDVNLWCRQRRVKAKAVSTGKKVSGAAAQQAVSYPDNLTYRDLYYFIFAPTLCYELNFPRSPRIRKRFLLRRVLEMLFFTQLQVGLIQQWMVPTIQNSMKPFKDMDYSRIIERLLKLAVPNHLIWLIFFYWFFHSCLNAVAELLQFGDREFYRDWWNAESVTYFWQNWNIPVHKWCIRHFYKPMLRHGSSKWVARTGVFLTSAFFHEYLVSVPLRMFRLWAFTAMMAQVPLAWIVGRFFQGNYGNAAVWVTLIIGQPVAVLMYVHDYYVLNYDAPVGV
Procedure, shortened: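 C2C12 cell suspension (10⁶ cells/mL final) was preincubated with serial compound dilutions at 37 °C for 20 min. [¹⁴C]-oleic acid substrate was then added with 0.001% fatty-acid-free BSA, 0.2% ethanol and 0.1% DMSO final. After 20 min at 37 °C, reactions were stopped with chloroform/methanol (1:2). Chloroform-phase lipids were separated by TLC (hexane/ether/ethyl acetate/acetic acid 255:30:15:0.6).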

[5] = target: T2, Diacylglycerol O-acyltransferase 1 (Homo sapiens, UniProt O75907); assay: Inhibition of human DGAT1 expressed in baculovirus infected Sf9 cells using [14C]oleoyl-CoA after 15 mins by TLC analysis
T2 sequence (O75907 whole entry): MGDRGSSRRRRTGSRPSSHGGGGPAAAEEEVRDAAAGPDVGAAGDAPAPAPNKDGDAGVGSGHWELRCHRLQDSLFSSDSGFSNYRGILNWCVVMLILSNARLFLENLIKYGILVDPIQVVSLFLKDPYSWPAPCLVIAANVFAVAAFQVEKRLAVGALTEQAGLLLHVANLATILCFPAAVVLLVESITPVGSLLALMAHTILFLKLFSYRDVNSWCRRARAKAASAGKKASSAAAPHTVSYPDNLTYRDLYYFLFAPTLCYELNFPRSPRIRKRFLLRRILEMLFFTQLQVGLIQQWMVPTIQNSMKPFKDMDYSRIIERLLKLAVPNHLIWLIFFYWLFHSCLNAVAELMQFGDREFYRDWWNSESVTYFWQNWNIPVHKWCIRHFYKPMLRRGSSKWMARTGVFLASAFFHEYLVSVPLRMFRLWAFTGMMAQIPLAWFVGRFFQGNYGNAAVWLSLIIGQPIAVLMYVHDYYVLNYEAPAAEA

[6] = tested on: Mus musculus; assay: Toxicity in C57BL/6 mouse assessed as effect on total food intake at 3 mg/kg, po BID for 4 weeks; format: organism-based; set-up: dose 3 mg/kg, route oral; settings: in vivo, 672 h
Procedure, shortened: (§2)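 C57BL/6 mice fed a high-fat diet were dosed orally b.i.d. at 3 mg/kg as a 0.5% MC suspension for four weeks. Endpoints were body weight gain, total food intake, and mesenteric, perirenal and subcutaneous white adipose tissue weights.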

[7] = tested on: Mus musculus; assay: Antiobesity activity in C57BL/6 mouse assessed as reduction in subcutaneous white adipose tissue weight at 3 mg/kg, po BID for 4 weeks; format: functional; set-up: scale not given: the % may be the effect or the level left; procedure, shortened: as §2
[8] = tested on: Mus musculus; assay: Antiobesity activity in C57BL/6 mouse assessed as reduction in body weight gain at 3 mg/kg, po BID for 4 weeks; format: functional; set-up: scale not given: the % may be the effect or the level left; procedure, shortened: as §2
[9] = tested on: Mus musculus; assay: Antiobesity activity in C57BL/6 mouse assessed as reduction in mesenteric white adipose tissue weight at 3 mg/kg, po BID for 4 weeks; format: functional; set-up: scale not given: the % may be the effect or the level left; procedure, shortened: as §2
[10] = tested on: Mus musculus; assay: Antiobesity activity in C57BL/6 mouse assessed as reduction in perirenal white adipose tissue weight at 3 mg/kg, po BID for 4 weeks; format: functional; set-up: scale not given: the % may be the effect or the level left; procedure, shortened: as §2
[11] = Solubility at pH 6.8; format: physicochemical; settings: buffer

Structure (SMILES)	remaining at 20 min, 1 µM [1] [%]	remaining at 20 min, 1 µM [2] [%]	remaining at 20 min, 1 µM [3] [%]	IC50 [4] [µM]	also measured
CCOc1ccc(C(=O)NCCNC(=O)c2cn(Cc3ccccc3)nc2C(F)(F)F)cc1	7.5	5.5	18		
CCOc1cccc(C(=O)NCCNC(=O)c2cn(-c3ccccc3)nc2C(F)(F)F)c1	19	14	8.3	5.1	
CCOc1ccc(C(=O)NC[C@H](CO)NC(=O)c2cn(-c3ccccc3)nc2C(F)(F)F)cc1					IC50 [5]: > 10 µM
CCOc1ccc(C(=O)NCCNC(=O)c2cn(-c3cccnc3)nc2C(F)(F)F)cc1				3.4	
CCOc1ccc(C(=O)N[C@@H](CO)CNC(=O)c2cn(-c3ccccc3)nc2C(F)(F)F)cc1					IC50 [5]: > 10 µM
CCOc1ccc(C(=O)N[C@H](CO)CNC(=O)c2cn(-c3ccccc3)nc2C(F)(F)F)cc1					IC50 [5]: > 10 µM
CCOc1ccc(C(=O)NC[C@@H](CO)NC(=O)c2cn(-c3ccccc3)nc2C(F)(F)F)cc1					IC50 [5]: > 10 µM
CCOc1cc(C)c(C(=O)CCC(=O)Nc2nc(-c3ccccc3)c(Cc3ccccc3)s2)cc1OCC	16	13	11		solubility [11]: 0.08 µg/mL (≈ 0.151 µM)
CCOc1ccc(C(=O)NCCNC(=O)c2cn(-c3ccc(Cl)cc3)nc2C(F)(F)F)cc1	3.4	4.5	7.2	1.5	
CCOc1ccc(C(=O)NCCNC(=O)c2cn(-c3ccncc3)nc2C(F)(F)F)cc1				> 10	
CCOc1ccc(C(=O)NCCNC(=O)c2nn(-c3ccccc3)cc2C)cc1	14	12	12	1.2	
CCOc1ccc(C(=O)NCCNC(=O)c2nc(-c3ccccc3)c(Cc3ccccc3)s2)cc1	17	10	14		solubility [11]: < 0.05 µg/mL

More lines, main results first:

remaining at 20 min, 1 µM [1] [%]	remaining at 20 min, 1 µM [2] [%]	remaining at 20 min, 1 µM [3] [%]	IC50 [4] [µM]	Structure (SMILES)	also measured
0	2.1	0.4	0.044	O=C(NCCNC(=O)c1cn(-c2ccccc2)nc1C(F)(F)F)c1ccc(OCC(F)(F)F)nc1	Activity [6]: Non-toxic; Activity [7]: -2.8%; Activity [8]: -75%; Activity [9]: -25%; Activity [10]: -12%
7	14	10	0.091	CCOc1ccc(C(=O)NCCNC(=O)c2cn(-c3ccccn3)nc2C(F)(F)F)cc1	
0	2.2	1.1	0.37	O=C(NCCNC(=O)c1cn(-c2ccccc2)nc1C(F)(F)F)c1ccc(Cl)nc1	
6.5	7.4	7.1	0.6	CCOc1ccc(C(=O)NCCNC(=O)c2cn(-c3cccc(OCC)c3)nc2C(F)(F)F)cc1	
14	7.5	8.7	0.38	CCOc1ccc(C(=O)NCCNC(=O)c2cn(-c3ccc(OCC)cc3)nc2C(F)(F)F)cc1	
3.5	5.9	6.5	0.4	O=C(NCCNC(=O)c1cn(-c2ccccc2)nc1C(F)(F)F)c1ccc(-n2cccn2)cc1	
7	9	6.5	0.077	CCOc1ccc(C(=O)NCCNC(=O)c2cn(-c3ccccc3)nc2C(F)(F)F)cc1	solubility [11]: 1.1 µg/mL (≈ 2.46 µM)
1.8	4.8	2.6	1.2	O=C(NCCNC(=O)c1cn(-c2ccccc2)nc1C(F)(F)F)c1ccc(Cl)cn1	
2.5	5.1	3.4	0.087	CCOc1ccc(C(=O)NCCNC(=O)c2cn(-c3ccccc3)nc2C(F)(F)F)cn1	
7.8	8.7	11	0.65	CCOc1ccc(C(=O)NCCNC(=O)c2cn(C3CCCCC3)nc2C(F)(F)F)cc1	
2.5	5	5.8	0.26	CCOc1ccc(C(=O)NCCNC(=O)c2cn(-c3ccccc3)nc2C)cc1	
0.5	5.7	18	0.61	CCOc1ccc(C(=O)NCCNC(=O)c2cn(-c3ccccc3O)nc2C(F)(F)F)cc1	
